{
  "source": "ChEMBL document CHEMBL1130118",
  "about": "“A novel radioiodination reagent for protein radiopharmaceuticals with L-lysine as a plasma-stable metabolizable linkage to liberate m-iodohippuric acid after lysosomal proteolysis” (J Med Chem, 1997)",
  "format_in_all_cases": "ADME, organism-based",
  "key": {"[1]": {"assay": "Cumulative radioactivity exerted by [131 I ]L-HML-NGA in the urine at 24 hour postinjection of [131 I ]L-HML-NGA and [125 I ]HML-IT-NGA.", "conditions": "in vivo", "outline": "(§1)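 Mice received one i.v. co-injection of the dual-isotope NGA mixture, 9 µg of each radioiodinated protein, and were housed in metabolic cages for 24 h. Cumulative urine and feces were collected and counted. Values are % injected dose, mean (SD) of five animals, with a Student's paired t-test between the two co-administered conjugates.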"}, "Homo sapiens [2]": {"organism": "Homo sapiens", "assay": "The percent protein-bound radioactivity in NGAfractions following incubation of radioiodinated [131 I ]L-HML-NGA in human serum after 24 hours", "outline": "(§2)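 Conjugates were diluted to 0.5 mg/mL in 0.1 M PBS pH 6.0, and 20 µL was added to 230 µL of freshly prepared human serum. Samples were incubated at 37 °C and taken at 1, 3, 6 or 24 h. Protein-bound fraction (Rf 0) was separated from small metabolites (Rf 0.6-0.9) by paper chromatography in methanol-water 4:1. Protein-bound radioactivity was divided by the initial radiochemical purity. Values are mean (SD).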"}, "Mus musculus [3]": {"test_system": "Mus musculus", "assay": "The biodistribution time for [131 I ]L-HML-NGA radioactivity after concomitant administration of [[131 I ]L-HML-NGA and [125 I ]MPH-NGA in mice. It is expressed as percent injected dose per kidney.", "conditions": "in vivo", "outline": "(§3)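 Six-week-old male ddY mice were given one i.v. co-injection of a 131I/125I-labelled NGA pair, each diluted to 90 µg/mL protein in 0.1 M PBS pH 6.0 and mixed 1:1, giving 9 µg of each radioiodinated NGA per mouse. Groups of five were killed at 5, 15, 30 min, 1 h and 3 h. Organs were weighed and counted in a well counter. Values are % ID per organ, blood as % ID/g, mean (SD).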"}, "Mus musculus [4]": {"test_system": "Mus musculus", "assay": "The biodistribution time for [131 I ]L-HML-NGA radioactivity after concomitant administration of [131 I ]L-HML-NGA and [125 I ]L-HML-IT-NGA in mice. It is expressed as percent injected dose per liver", "conditions": "in vivo", "outline": "as §3"}, "[5]": {"assay": "Cumulative radioactivity exerted by [131 I ]L-HML-NGA in the feces at 24 hour postinjection of [131 I ]L-HML-NGA and [125 I ]MPH-NGA.", "conditions": "in vivo", "outline": "as §1"}, "Mus musculus [6]": {"test_system": "Mus musculus", "assay": "The biodistribution time for [131 I ]L-HML-NGA radioactivity after concomitant administration of [131 I ]L-HML-NGA and [125 I ]L-HML-IT-NGA in mice. It is expressed as percent injected dose per neck.", "conditions": "in vivo", "outline": "as §3"}, "[7]": {"assay": "Cumulative radioactivity exerted by [131 I ]L-HML-NGA in the feces at 24 hour postinjection of [131 I ]L-HML-NGA and [125 I ]D-HML-NGA.", "conditions": "in vivo", "outline": "as §1"}, "Homo sapiens [8]": {"organism": "Homo sapiens", "assay": "The percent protein-bound radioactivity in NGAfractions following incubation of radioiodinated [131 I ]L-HML-NGA in human serum after 1 hour", "outline": "as §2"}, "Mus musculus [9]": {"test_system": "Mus musculus", "assay": "The biodistribution time for [131 I ]L-HML-NGA radioactivity after concomitant administration of [131 I ]L-HML-NGA and [125 I ]D-HML-NGA in mice. It is expressed as percent injected dose per intestine.", "conditions": "in vivo", "outline": "as §3"}, "[10]": {"assay": "Cumulative radioactivity exerted by [131 I ]L-HML-NGA in the urine at 24 hour postinjection of [131 I ]L-HML-NGA and [125 I ]MIH-NGA.", "conditions": "in vivo", "outline": "as §1"}, "Mus musculus [11]": {"test_system": "Mus musculus", "assay": "The biodistribution time for [131 I ]L-HML-NGA radioactivity after concomitant administration of [131 I ]L-HML-NGA and [125 I ]MPH-NGA in mice. It is expressed as percent injected dose per stomach.", "conditions": "in vivo", "outline": "as §3"}, "[12]": {"assay": "Cumulative radioactivity exerted by [131 I ]L-HML-NGA in the feces at 24 hour postinjection of [131 I ]L-HML-NGA and [125 I ]MIH-NGA.", "conditions": "in vivo", "outline": "as §1"}, "Mus musculus [13]": {"test_system": "Mus musculus", "assay": "The biodistribution time for [131 I ]L-HML-NGA radioactivity after concomitant administration of [131 I ]L-HML-NGA and [125 I ]L-HML-IT-NGA in mice. It is expressed as percent injected dose per gram of blood tissue.", "conditions": "in vivo", "outline": "as §3"}, "Mus musculus [14]": {"test_system": "Mus musculus", "assay": "The biodistribution time for [131 I ]L-HML-NGA radioactivity after concomitant administration of [[131 I ]L-HML-NGA and [125 I ]D-HML-NGA in mice. It is expressed as percent injected dose per kidney.", "conditions": "in vivo", "outline": "as §3"}, "Mus musculus [15]": {"test_system": "Mus musculus", "assay": "The biodistribution time for [131 I ]L-HML-NGA radioactivity after concomitant administration of [131 I ]L-HML-NGA and [125 I ]MPH-NGA in mice. It is expressed as percent injected dose per liver. Ent after 1 hour", "conditions": "in vivo", "outline": "as §3"}, "[16]": {"assay": "Cumulative radioactivity exerted by [131 I ]L-HML-NGA in the feces at 24 hour postinjection of [131 I ]L-HML-NGA and [125 I ]HML-IT-NGA.", "conditions": "in vivo", "outline": "as §1"}, "[17]": {"assay": "Cumulative radioactivity exerted by [131 I ]L-HML-NGA in the urine at 24 hour postinjection of [131 I ]L-HML-NGA and [125 I ]D-HML-NGA.", "conditions": "in vivo", "outline": "as §1"}, "Mus musculus [18]": {"test_system": "Mus musculus", "assay": "The biodistribution time for [131 I ]L-HML-NGA radioactivity after concomitant administration of [131 I ]L-HML-NGA and [125 I ]MIH-NGA in mice. It is expressed as percent injected dose per intestine.", "conditions": "in vivo", "outline": "as §3"}, "Mus musculus [19]": {"test_system": "Mus musculus", "assay": "The biodistribution time for [131 I ]L-HML-NGA radioactivity after concomitant administration of [[131 I ]L-HML-NGA and [125 I ]L-HML-IT-NGA in mice. It is expressed as percent injected dose per kidney.", "conditions": "in vivo", "outline": "as §3"}, "Mus musculus [20]": {"test_system": "Mus musculus", "assay": "Biodistribution time for compound radioactivity after concomitant administration of compound and [125 I ]MIH-NGA in mice was expressed as % injected dose per liver after 15 min", "conditions": "in vivo, 0.25 h", "outline": "as §3"}, "Mus musculus [21]": {"test_system": "Mus musculus", "assay": "The biodistribution time for [131 I ]L-HML-NGA radioactivity after concomitant administration of [[131 I ]L-HML-NGA and [125 I ]MIH-NGA in mice. It is expressed as percent injected dose per kidney.", "conditions": "in vivo", "outline": "as §3"}, "Mus musculus [22]": {"test_system": "Mus musculus", "assay": "The biodistribution time for [131 I ]L-HML-NGA radioactivity after concomitant administration of [131 I ]L-HML-NGA and [125 I ]L-HML-IT-NGA in mice. It is expressed as percent injected dose per gram of blood tissue. Values are mean(SD) of five anim", "conditions": "in vivo", "outline": "as §3"}, "Mus musculus [23]": {"test_system": "Mus musculus", "assay": "The biodistribution time for [131 I ]L-HML-NGA radioactivity after concomitant administration of [131 I ]L-HML-NGA and [125 I ]L-HML-IT-NGA in mice. It is expressed as percent injected dose per intestine.", "conditions": "in vivo", "outline": "as §3"}, "Mus musculus [24]": {"test_system": "Mus musculus", "assay": "The biodistribution time for [131 I ]L-HML-NGA radioactivity after concomitant administration of [131 I ]L-HML-NGA and [125 I ]D-HML-NGA in mice. It is expressed as percent injected dose per stomach.", "conditions": "in vivo", "outline": "as §3"}},
  "note": "Values joined by “and” are separate entries in the source; they are usually repeats but may differ in a detail not shown here. Equal values may be shown once.",
  "data": [
    {"smiles": "N[C@@H](CS)C(=O)SC1CC(=O)N(CCCC[C@H](NC(=O)CNC(=O)c2cccc([131I])c2)C(=O)O)C1=O", "note": "(some centres undefined)", "values": [
      {"measurement": "Radioactivity", "setting": "[1]", "result": 80.07, "unit": "%"},
      {"measurement": "Radioactivity", "setting": "Homo sapiens [2]", "result": 97.23, "unit": "%"},
      {"measurement": "Radioactivity", "setting": "Mus musculus [3]", "result": "0.76% and 5.3% and 2.3% and 0.31% and 0.13%"},
      {"measurement": "Radioactivity", "setting": "Mus musculus [4]", "result": 54.25, "unit": "%"},
      {"measurement": "Radioactivity", "setting": "[5]", "result": 3.28, "unit": "%"},
      {"measurement": "Radioactivity", "setting": "Mus musculus [6]", "result": "0.07% and 0.25% and 0.21% and 0.03%"},
      {"measurement": "Radioactivity", "setting": "[7]", "result": 4.4, "unit": "%"},
      {"measurement": "Radioactivity", "setting": "Homo sapiens [8]", "result": 99.78, "unit": "%"},
      {"measurement": "Radioactivity", "setting": "Mus musculus [9]", "result": "1.77% and 4.88% and 7.76% and 9.83% and 8.6%"},
      {"measurement": "Radioactivity", "setting": "[10]", "result": 87.32, "unit": "%"},
      {"measurement": "Radioactivity", "setting": "Mus musculus [11]", "result": "0.26% and 0.57% and 0.3% and 0.29% and 0.33%"},
      {"measurement": "Radioactivity", "setting": "[12]", "result": 5.87, "unit": "%"},
      {"measurement": "Radioactivity", "setting": "Mus musculus [13]", "result": "1.13% and 1.72% and 0.8% and 0.48%"},
      {"measurement": "Radioactivity", "setting": "Mus musculus [14]", "result": "1.07% and 4.49% and 1.55% and 0.61% and 0.27%"},
      {"measurement": "Radioactivity", "setting": "Mus musculus [15]", "result": 4.29, "unit": "%"},
      {"measurement": "Radioactivity", "setting": "[16]", "result": 2.83, "unit": "%"},
      {"measurement": "Radioactivity", "setting": "[17]", "result": 80.78, "unit": "%"},
      {"measurement": "Radioactivity", "setting": "Mus musculus [18]", "result": "0.78% and 3.57% and 5.41% and 6.15% and 4.54%"},
      {"measurement": "Radioactivity", "setting": "Mus musculus [19]", "result": "0.28% and 4.91% and 4.92% and 0.96% and 0.21%"},
      {"measurement": "Radioactivity", "setting": "Mus musculus [20]", "result": 54.33, "unit": "%"},
      {"measurement": "Radioactivity", "setting": "Mus musculus [21]", "result": "0.84% and 4.16% and 2.19% and 0.51% and 0.16%"},
      {"measurement": "Radioactivity", "setting": "Mus musculus [22]", "result": 3.19, "unit": "%"},
      {"measurement": "Radioactivity", "setting": "Mus musculus [23]", "result": "0.35% and 2.3% and 4.98% and 5.54% and 5.14%"},
      {"measurement": "Radioactivity", "setting": "Mus musculus [24]", "result": "0.2% and 0.5% and 0.88% and 0.78% and 0.69%"}
    ]}
  ]
}
